One series concerns E. faecium ATCC 700221. The series can be described thus: Time-kill assay. The format is cell-based. The note with it: 5× MIC, 24 hours, 37 °C.
A further series has as its system VRE strains. Nature of the series: MIC in ambient air versus 5% CO2 on representative enterococcal strains. It is filed as cell-based, Enterococcus. The settings on record: five representative enterococcal strains. In a few lines: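 CLSI broth microdilution. Enterococci grown overnight on trypticase soy agar at 37 °C, adjusted to 0.5 McFarland, then diluted in TSB to about 5 × 10^5 CFU/mL. Compounds from 10 mg/mL DMSO stocks serially diluted.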

Series [1] deals with Caco-2. The settings on record: cited from earlier work.
The test system of another series is plasma protein. The settings on record: cited from earlier work.
The test system of another series is panel of VRE isolates. The series can be described thus: MIC50/MIC90 over panel of eleven VRE clinical isolates. The format is cell-based, E. faecium, E. faecalis. The settings on record: Enterococcus.
The next series is described as follows: Aqueous solubility. The format is physicochemical. The note with it: for solubility at 24 h: PBS buffer, pH 7.4.
The test system of series [2] is Caco-2. The series can be described thus: Bi-directional Caco-2 permeability. It is filed as in vitro ADME, human. The essentials: (§1)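 Bidirectional (A→B and B→A) transport across Caco-2 monolayers, run by a contract lab. Donor/receiver pH 6.5/7.4. Concentrations measured as chromatographic peak areas. Papp (10^-6 cm/s) derived from end-point receiver concentration, incubation time, monolayer area and mid-point donor concentration. Recovery (%) = donor plus receiver amounts at end, relative to donor amount at time zero.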
In general terms: Caco-2 monolayers are a common model of the intestinal barrier.

Series [3] in a line: In vivo pharmacokinetics, oral gavage. Details: species or system mice. The settings on record: male, ICR, mouse, plasma, 10 mg/kg.
Series [4] is described as follows: Bi-directional Caco-2 permeability. It is filed as in vitro ADME, human. The note with it: human, Caco-2. The essentials:
as §1

A further series concerns E. faecium HM-965. The series can be described thus: MIC, broth microdilution. It is filed as cell-based. The essentials:
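MIC by CLSI broth microdilution against E. faecium HM-965. Cells grown overnight on trypticase soy agar at 37 °C, set to 0.5 McFarland, and diluted in TSB to about 5 × 10^5 CFU/mL. Compounds from 10 mg/mL DMSO stocks serially diluted in plates.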
(In general: Dilution methods test growth across graded concentrations, often in twofold steps.)

Molecules are shown by their SMILES. In brackets after ≈: the same amount, converted by molar mass. Entries after “also recorded” stand apart in the source; their conditions may differ. Where two headings read alike, the source gives them in different places.

With `CC(=O)Nc1nnc(S(N)(=O)=O)s1` [AZM, N-(5-sulfamoyl-1,3,4-thiadiazol-2-yl)acetamide], the “bacteriostatic or bactericidal activity” value with E. faecium ATCC 700221 is given as “bacteriostatic”. For the same compound, the “activity against VRE strains in presence of 5% CO2” value in the series with VRE strains was “inactive”. Also, in the series with Caco-2 [1] (Caco-2, pH 6), the “Papp A → B” value is 0.19^f 10^−6 cm/sec and the “Papp B → A” value is 0.77^f 10^−6 cm/sec. For the same compound, in the series with Caco-2 [1] (Caco-2), the “apparent permeability coefficient, Papp, low-permeable drug class” value was below 5e+12 ×10⁻⁶ cm/s and the “net transport (A➔B) with P-gp inhibitors” value is “up to 1.92”. Besides, the “net transport (A➔B)” value with Caco-2 [1] is 0.24. In addition, the plasma protein binding result in the series with plasma protein is “over 90%”.
Turning to `NS(=O)(=O)c1nnc(NC(=O)CC2CCCCC2)s1` [Compound 20, 2-Cyclohexyl-N-(5-sulfamoyl-1,3,4-thiadiazol-2-yl)acetamide], the “activity against VRE strains in presence of 5% CO2” value with VRE strains is “inactive”.
Usually MIC90 stands for the lowest concentration that inhibits either 90% of growth or 90% of the strains tested, depending on the study. As usually defined, the solubility is how much of the substance goes into solution per volume. As for `NS(=O)(=O)c1nnc(NC(=O)CCC2CCCCC2)s1` [Compound 22, 3-Cyclohexyl-N-(5-sulfamoyl-1,3,4-thiadiazol-2-yl)propanamide], the MIC90 in the series with panel of VRE isolates (read-out: MIC90 converted to molar cellular potency) is 0.0942 µM. Also, the “bacteriostatic or bactericidal activity” value in the series with E. faecium ATCC 700221 is “bacteriostatic”. Also, in “Aqueous solubility”, the “maximum solubility relative to MIC against E. faecium HM-965” value was “approximately 1500 fold” and the solubility at 24 h was determined as 10.4 µg/mL (≈ 32.7 µM). The “net transport (A➔B)” value with Caco-2 [2] (Caco-2, pH 6.5/7.4) is 0.46. In [3], this compound gave a concentration at 1440 min of 0 ng/mL.
Take `NS(=O)(=O)c1nnc(NC(=O)CN2CCOCC2)s1` [Compound 26, 2-(Morpholin-1-yl)-N-(5-sulfamoyl-1,3,4-thiadiazol-2-yl)acetamide]: in the series on E. faecium ATCC 700221, the “bacteriostatic or bactericidal activity” value was “bacteriostatic”. Further, in “Aqueous solubility”, the “maximum solubility relative to MIC against E. faecium HM-965” value is listed as “approximately 40 fold” and the solubility at 24 h is 39 µg/mL (≈ 127 µM). This compound had a recovery in series [4] of 83%. Moreover, the “concentration of molecule in the receiver chambers” value in the series with Caco-2 [2] (Caco-2 permeability assay) is given as “below the limit of detection”.
In the case of `NS(=O)(=O)c1nnc(NCC2CCCCC2)s1` [Compound 30, 5-((cyclohexylmethyl)amino)-1,3,4-thiadiazole-2-sulfonamide], in the series on E. faecium HM-965, the “anti-VRE activity (in words)” value is “inactive against VRE”.
The same measure, in the same setting: to `CC(=O)Nc1nnc(S(C)(=O)=O)s1` [Compound 33, N-(5-(Methylsulfonyl)-1,3,4-thiadiazol-2-yl)acetamide] belongs “abolished the anti-VRE activity; also recorded: inactive against VRE strains; also recorded: complete loss of activity”; to `CC(=O)Nc1ncc(S(N)(=O)=O)s1` [Compound 34, N-(5-sulfamoylthiazol-2-yl)acetamide], “abrogated activity against VRE; also recorded: complete loss of anti-VRE activity”.
As for `CC(=O)Nc1ccc(S(N)(=O)=O)cc1` [Compound 35, N-(4-sulfamoylphenyl)acetamide], the “anti-VRE activity (in words)” value with E. faecium HM-965 was “complete loss of activity”.
`CC(=O)NC[C@H]1CN(c2ccc(N3CCOCC3)c(F)c2)C(=O)O1` [linezolid, reference compound]: the “bacteriostatic or bactericidal activity” value in the series on E. faecium ATCC 700221 was “bacteriostatic”.
On to `CN[C@H](CC(C)C)C(=O)N[C@H]1C(=O)N[C@@H](CC(N)=O)C(=O)N[C@H]2C(=O)N[C@H]3C(=O)N[C@H](C(=O)N[C@H](C(=O)O)c4cc(O)cc(O)c4-c4cc3ccc4O)[C@H](O)c3ccc(c(Cl)c3)Oc3cc2cc(c3O[C@@H]2O[C@H](CO)[C@@H](O)[C@H](O)[C@H]2O[C@H]2C[C@](C)(N)[C@H](O)[C@H](C)O2)Oc2ccc(cc2Cl)[C@H]1O` [vancomycin, reference compound], for which, in the series with panel of VRE isolates, the MIC90 is above 64 µg/mL.

The values are drawn from publication PMC8317130 (Journal of medicinal chemistry, 2020).
